Active and inactive are the calls of the source. No cut-off for these calls is given here.
Legend:
[1] = system: Mus musculus; test: Hypoglycemic activity in db/db mouse assessed as decrease in blood glucose level at 30 mg/kg, po treated for 3 week measured at 3 hrs post last dose (reference value: 0.0 +/- 6.8%); format: functional; design: scale not given: the % may be the effect or the level left
[2] = system: Mus musculus; test: Toxicity in db/db mouse assessed as increase in body weight at 30 mg/kg, po treated for 1 to 3 weeks measured at 3 hrs post last dose relative to control; format: organism-based; settings: in vivo
[3] = system: Mus musculus; test: Hypoglycemic activity in db/db mouse assessed as decrease in blood glucose level at 30 mg/kg, po treated for 1 week measured at 3 hrs post last dose (reference value: 0.0 +/- 8.6%); format: functional; design: scale not given: the % may be the effect or the level left
[4] = AUC (0 to infinity) in Sprague-Dawley rat at 20 mg/kg, ig by LC/MS/MS analysis; format: ADME, organism-based; design: dose 20 mg/kg, route intragastric, time infinity; settings: in vivo, po
How it was run: (§1)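 SD rats, three male and three female. Given iv at 5 mg/kg and intragastric at 20 mg/kg; the oral dose went by gavage in 20% 1,2-propanediol/80% water. Heparinized blood was sampled over 32 h post dose. Plasma was extracted with EtOAc and measured by LC/MS/MS. Non-compartmental analysis gave the PK parameters (n = 6).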

[5] = system: Rattus norvegicus; test: Clearance in Sprague-Dawley rat at 5 mg/kg, iv by LC/MS/MS analysis; format: ADME, organism-based; settings: in vivo; how it was run: as §1
[6] = system: Mus musculus; test: Hypolipemic activity in db/db mouse assessed as total plasma cholesterol level at 30 mg/kg, po treated for 3 consecutive weeks (reference value: 6.05 to 6.98 mM); format: functional
[7] = system: Rattus norvegicus; test: Clearance in Sprague-Dawley rat at 20 mg/kg, ig by LC/MS/MS analysis; format: ADME, organism-based; settings: in vivo, po; how it was run: as §1
[8] = system: Rattus norvegicus; test: Volume of distribution in Sprague-Dawley rat at 5 mg/kg, iv by LC/MS/MS analysis; format: ADME, organism-based; settings: in vivo; how it was run: as §1
[9] = Tmax in Sprague-Dawley rat at 20 mg/kg, ig by LC/MS/MS analysis; format: ADME, organism-based; settings: in vivo, po; how it was run: as §1
[10] = system: Rattus norvegicus; test: Half life in Sprague-Dawley rat at 5 mg/kg, iv by LC/MS/MS analysis; format: ADME, organism-based; settings: in vivo; how it was run: as §1
[11] = system: Rattus norvegicus; test: Half life in Sprague-Dawley rat at 20 mg/kg, ig by LC/MS/MS analysis; format: ADME, organism-based; settings: in vivo, po; how it was run: as §1
[12] = AUC (0 to t) in Sprague-Dawley rat at 5 mg/kg, iv by LC/MS/MS analysis; format: ADME, organism-based; settings: in vivo; how it was run: as §1
[13] = system: Mus musculus; test: Potency index, ratio of test compound to GY3 hypoglycemic activity in db/db mouse assessed as decrease in blood glucose level at 30 mg/kg, po treated for 3 week measured at 3 hrs post last dose; format: functional
[14] = AUC (0 to infinity) in Sprague-Dawley rat at 5 mg/kg, iv by LC/MS/MS analysis; format: ADME, organism-based; design: dose 5 mg/kg, route intravenous, time infinity; settings: in vivo; how it was run: as §1
[15] = system: Mus musculus; test: Hypoglycemic activity in db/db mouse assessed as decrease in blood glucose level at 30 mg/kg, po administered as single dose measured at 3 hrs post last dose (reference value: 0.0 +/- 4.1%); format: functional; design: scale not given: the % may be the effect or the level left
[16] = system: Mus musculus; test: Hypolipemic activity in db/db mouse assessed as plasma fasting triglyceride level at 30 mg/kg, po treated for 3 consecutive weeks (reference value: 0.70 to 0.97 mM); format: functional
[17] = Cmax in Sprague-Dawley rat at 20 mg/kg, ig by LC/MS/MS analysis; format: ADME, organism-based; design: dose 20 mg/kg, route intragastric; settings: in vivo, po; how it was run: as §1
[18] = Bioavailability in Sprague-Dawley rat at 20 mg/kg, ig by LC/MS/MS analysis; format: ADME, organism-based; settings: in vivo, po; how it was run: as §1
[19] = AUC (0 to t) in Sprague-Dawley rat at 20 mg/kg, ig by LC/MS/MS analysis; format: ADME, organism-based; settings: in vivo, po; how it was run: as §1
[20] = system: Mus musculus; test: Hypoglycemic activity in db/db mouse assessed as decrease in blood glucose level at 30 mg/kg, po treated for 2 week measured at 3 hrs post last dose (reference value: 0.0 +/- 4.0%); format: functional; design: scale not given: the % may be the effect or the level left
[21] = system: Rattus norvegicus; test: Volume of distribution in Sprague-Dawley rat at 20 mg/kg, ig by LC/MS/MS analysis; format: ADME, organism-based; settings: in vivo, po; how it was run: as §1
[22] = biological target: T1, AMP-activated protein kinase, AMPK (Homo sapiens) (UniProt P54646+O43741+P54619+Q9UGJ0+Q9Y478+Q13131+Q9UGI9); test: Activation of AMPK in human HepG2 cells assessed as induction of glucose consumption at 10 uM treated over 24 hrs by glucose oxidase method relative to control; format: cell-based
How it was run: (§2)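 HepG2 cells kept in DMEM (25 mM D-glucose) with 10% serum at 37 °C, 5% CO2. At 80-90% confluence the medium was switched to serum-free RPMI-1640 with 11.1 mM glucose and 0.2% BSA. Compounds in DMSO (0.5% v/v vehicle control) were given for 24 h. Medium glucose was read by glucose oxidase; consumption = cell-free blank wells minus cell wells. Student's t test against control.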

[23] = biological target: T1, AMP-activated protein kinase, AMPK (Homo sapiens); test: Activation of AMPK in human HepG2 cells assessed as induction of glucose consumption treated over 24 hrs by glucose oxidase method; format: cell-based; how it was run: as §2
[24] = system: HepG2; test: Activation of AMPKalpha in human HepG2 cells assessed as ACC phosphorylation at Ser79 residue at 10 uM by Western blot analysis; format: cell-based
How it was run: (§3)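 HepG2 cells were treated at 10 μM and lysed in pH 7.5 Tris buffer containing NaF, β-glycerophosphate, EDTA/EGTA, Triton X-100 and protease inhibitors, then cleared at 10,000 × g for 30 min at 4 °C. Equal lysate volumes were run on 8% SDS-PAGE and transferred to PVDF. Blots were probed for p-AMPKα (Thr172) and p-ACC (Ser79) with HRP secondary antibodies.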

[25] = biological target: T1, AMP-activated protein kinase, AMPK (Homo sapiens); test: Activation of AMPK in human HepG2 cells assessed as induction of glucose consumption at 0.1 uM treated over 24 hrs by glucose oxidase method relative to control; format: cell-based; how it was run: as §2
[26] = biological target: T1, AMP-activated protein kinase, AMPK (Homo sapiens); test: Activation of AMPK in human HepG2 cells assessed as induction of glucose consumption at 1 uM treated over 24 hrs by glucose oxidase method relative to control; format: cell-based; how it was run: as §2
[27] = system: HepG2; test: Induction of AMPKalpha phosphorylation at Thr172 residue in human HepG2 cells at 10 uM by Western blot analysis; format: cell-based; how it was run: as §3
[28] = biological target: T1, AMP-activated protein kinase, AMPK (Homo sapiens); test: Activation of AMPK in human HepG2 cells assessed as induction of glucose consumption at 1 mM treated over 24 hrs by glucose oxidase method relative to control; format: cell-based; how it was run: as §2

O=C(O)C1CCc2c(c3cc(OCc4ccccc4)ccc3n2C(=O)c2ccc(Cl)cc2)C1 (stereo in doubt; 7a) [listing 1 of 2 here]
Activity [1]: 28% | Activity [2]: 10.4% | Activity [3]: 29.3% | AUC(0-inf) [4]: 48300 ng·h/mL | CL [5]: 1.2 mL/min/kg | Activity [6]: 6.93 mM | CL [7]: 7.5 mL/min/kg | Vd [8]: 2.7 L/kg | Tmax [9]: 7.83 h | t1/2 [10]: 7.2 h | t1/2 [11]: 6.46 h | AUC(0-t) [12]: 39600 ng·h/mL | Ratio [13]: 2 | AUC(0-inf) [14]: 71000 ng·h/mL | Activity [15]: 30.6% | Activity [16]: 0.54 mM | Cmax [17]: 2320 ng/mL | bioavailability [18]: 20.2% | AUC(0-t) [19]: 32000 ng·h/mL | Activity [20]: 19.6% | Vd [21]: 9.98 L/kg

O=C(O)C1CCc2c(c3cc(OCc4ccccc4)ccc3n2C(=O)c2ccc(F)cc2)C1 (centres undefined)
Activity [22]: 75.2%

N#Cc1ccc(COc2ccc3c(c2)c2c(n3C(=O)c3ccc(Cl)cc3)CCC(C(=O)O)C2)cc1 (centres undefined)
Activity [22]: 50.2 to 72.8% | Activity [23]: Dose-dependent effect | Activity [24]: Active | Activity [25]: 9.65% | Activity [26]: 26.8% | Activity [27]: Active

COc1ccc(S(=O)(=O)n2c3c(c4cc(OCc5ccccc5)ccc42)CC(C(=O)O)CC3)cc1 (centres undefined)
Activity [22]: 60.3%

Cc1ccc(Cn2c3c(c4cc(OCc5ccccc5)ccc42)CC(C(=O)O)CC3)cc1 (centres undefined)
Activity [22]: 42.2%

CN(C)C(=N)NC(=N)N
Activity [28]: 60.4 to 63.7%

O=C(O)C1CCc2c(c3cc(OCc4ccccc4)ccc3n2C(=O)c2ccc(Cl)cc2)C1 (single isomer, unassigned; (-))
Activity [22]: 76.4 to 85.5% | Activity [23]: Dose-dependent effect | Activity [24]: Active | Activity [25]: 12.9% | Activity [26]: 35.6% | Activity [27]: Active

O=C(O)C1CCc2c(c3cc(OCc4ccc(F)cc4)ccc3n2C(=O)c2ccc(Cl)cc2)C1 (centres undefined)
Activity [22]: 53.4 to 68.8% | Activity [23]: Dose-dependent effect | Activity [25]: 0.11% | Activity [26]: 20.1%

O=C(O)C1CCc2c(c3cc(OCc4ccccc4)ccc3n2Cc2ccccc2)C1 (centres undefined)
Activity [22]: 30.4%

O=C(O)C1CCc2[nH]c3ccc(OCc4ccccc4)cc3c2C1 (centres undefined)
Activity [22]: 48.4 to 52.3% | Activity [23]: Dose-dependent effect | Activity [24]: Active | Activity [25]: 29% | Activity [26]: 37.2% | Activity [27]: Active

O=C(O)C1CCc2c(c3cc4c(cc3n2S(=O)(=O)c2ccc(Cl)cc2)OCO4)C1 (centres undefined)
Activity [22]: 47.5%

O=C(O)C1CCc2c(c3cc(OCc4ccccc4)ccc3n2C(=O)c2ccc(Cl)cc2)C1 (stereo in doubt; (+)-7a)
Activity [22]: 55.3 to 60.6% | Activity [23]: Dose-dependent effect | Activity [24]: Active | Activity [25]: 1.79% | Activity [26]: 27.3% | Activity [27]: Active

O=C(O)C1CCc2c(c3cc(OCc4ccccc4)ccc3n2C(=O)c2ccc(Cl)cc2)C1 (stereo in doubt; 7a) [listing 2 of 2 here]
Activity [22]: 72.9 to 82.5% | Activity [23]: Dose-dependent effect | Activity [24]: Active | Activity [25]: 15.5% | Activity [26]: 30.2% | Activity [27]: Active

CC(Oc1ccc2c(c1)c1c(n2C(=O)c2ccc(Cl)cc2)CCC(C(=O)O)C1)c1ccccc1 (centres undefined)
Activity [22]: 62.1 to 68.7% | Activity [23]: Dose-dependent effect | Activity [24]: Active | Activity [25]: 4.89% | Activity [26]: 32.2% | Activity [27]: Active

O=C(O)C1CCc2c(c3cc(OCc4ccccc4)ccc3n2Cc2ccc(Cl)cc2)C1 (centres undefined)
Activity [22]: 32.7%

O=C(O)c1ccccc1-c1ccc(Cn2c3c(c4cc(OCc5ccccc5)ccc42)CC(C(=O)O)CC3)cc1 (centres undefined)
Activity [22]: 27.5%

O=C(O)C1CCc2c(c3cc(OCc4ccccc4)ccc3n2S(=O)(=O)c2ccc(Cl)cc2)C1 (centres undefined)
Activity [22]: 64.5% | Activity [1]: 14.3% | Activity [2]: 3.7% | Activity [3]: 28.9% | Activity [6]: 6.91 mM | Activity [15]: 15.5% | Activity [16]: 0.99 mM | Activity [20]: 16.3%

O=C(O)C1CCc2c(c3cc(OCc4ccccn4)ccc3n2C(=O)c2ccc(Cl)cc2)C1 (centres undefined)
Activity [22]: 47.5%

Cc1nc(C)c(COc2ccc3c(c2)c2c(n3C(=O)c3ccc(Cl)cc3)CCC(C(=O)O)C2)nc1C (centres undefined)
Activity [22]: 47.5% | Activity [24]: Active | Activity [27]: Active

Cc1c(CC(=O)O)c2cc(OCc3ccccc3)ccc2n1C(=O)c1ccc(Cl)cc1
Activity [1]: 13.5% | Activity [2]: 8.5% | Activity [3]: 25.7% | Activity [6]: 7.78 mM | Activity [15]: 32.9% | Activity [16]: 0.79 mM | Activity [20]: 30.3%

COc1ccc(S(=O)(=O)n2c3c(c4cc5c(cc42)OCO5)CC(C(=O)O)CC3)cc1 (centres undefined)
Activity [22]: 40.3%

COc1ccc2c(c1)c1c(n2C(=O)c2ccc(Cl)cc2)CCC(C(=O)O)C1 (centres undefined)
Activity [22]: 50.5%

O=C(O)C1CCc2c(c3cc4c(cc3n2C(=O)c2ccc(Cl)cc2)OCO4)C1 (centres undefined)
Activity [22]: 55.1%

O=C(O)C1CCc2c(c3cc(OCc4ccccc4)ccc3n2Cc2ccc(F)cc2)C1 (centres undefined)
Activity [22]: 34.3%

CCc1ccc(CCOc2ccc(CC3SC(=O)NC3=O)cc2)nc1 (centres undefined) [PIOGLITAZONE]
Activity [1]: 37.4% | Activity [2]: 16.3% | Activity [3]: 37.1% | Activity [6]: 7.89 mM | Activity [15]: 21.9% | Activity [16]: 0.51 mM | Activity [20]: 34.5%
